Sampled rows, rich in hits. Any-hit rate of the full collection: about 2.3%.
TRPC4 inh – TRPC4 (mouse) channel inhibition; HEK293 TRPC4beta/mu-opioid, DAMGO-evoked Fluo4 calcium flux; stronger effect = lower value; hit rate 0.39% among 300,000; Q9QUQ5; B-score at 10 µM; AID 2247;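 active means B-score over 3 SD under the library average, no early fluorescence shift, positive overall ratio signal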
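Material: HEK293 cells with stable TRPC4beta plus mu-opioid receptor expression / Probe or stimulus: DAMGO in two steps, submaximal then maximal / Compound: single concentration per test compound / Technique: kinetic Fluo4 fluorescence imaging of calcium influx / Read-out: per-well B score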
TRPC6 activator – activates the mouse TRPC6 cation channel; AID 2550; hit rate 0.13% among 310,000; Q61143; HEK293-TRPC6 membrane potential dye fluorescence; stronger effect = higher value; B-score at 10 µM;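 active means B-score of the integrated fluorescence ratio above library mean plus 3 SD, and starting fluorescence ratio within library mean plus 5 SD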;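 further: higher score means more depolarization so channel activation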
TRPC4 agonist – TRPC4 (mouse) channel activation. HEK293 TRPC4beta/mu-opioid, Fluo4 calcium fluorescence; stronger effect = higher value. AID 2237. hit rate 0.49% among 310,000. B-score at 10 µM. Q9QUQ5;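 active means B-score above 5 SD of library B-scores, and initial fluorescence ratio not above library mean plus 5 SD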;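 further: positive B-score marks a calcium rise read as TRPC4 activation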
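system = HEK293 cells stably co-expressing mouse TRPC4beta and mu-opioid receptor | schedule = Fluo4 dye loading 45 min at room temperature, 110 s recording | measure = B-scored integrated calcium fluorescence ratio | signal = Fluo4 calcium-sensitive dye fluorescence, kinetic, 1 Hz baseline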
TRPC4 potent – allosteric potentiators of mouse TRPC4 channel; Q9QUQ5; HEK293 TRPC4beta/mu-opioid, DAMGO EC20, Fluo-4 Ca2+ flux; stronger effect = higher value; B-score at 10 µM; hit rate 0.42% among 310,000;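 active means B-score of calcium response area above 5 SD of library B-scores, with initial fluorescence ratio within 5 SD of library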;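 further: B-score of integrated fluorescence ratio over time as area under calcium response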
TRPC6 inh – inhibitors of mouse TRPC6 channel; HEK293-TRPC6, membrane potential dye, ACh-evoked depolarization; stronger effect = lower value; B-score at 10 µM; hit rate 1.1% among 310,000; AID 2553;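 active means B-score under library mean minus 3 SD, initial fluorescence not abnormally high, positive integrated signal ratio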;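 further: B-score derived from integrated fluorescence ratio over the kinetic read; more negative B-score means stronger inhibition of depolarization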
TRPC4 spec 2 – mouse TRPC4 off-target activity of TRPC6 inhibitors, second screen | AID 2776 | hit rate 42% among 920 | shares compounds with TRPC6 inh | inhibition, % at 10 µM | HEK293 TRPC4/MOR, membrane potential dye fluorescence; channel activated by saturating DAMGO dose;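 active means compounds whose fluorescence signal differed from control wells by over 3 SD, either direction, in both duplicate plates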
TRPC4 spec – tests whether TRPC6 inhibitors also affect mouse TRPC4; shares compounds with TRPC6 inh; HEK293 TRPC4/mu-opioid, membrane potential fluorescence; activity change, negative = inhibition, % at 10 µM; hit rate 61% among 920; AID 2777;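 active means rise or fall in signal beyond 3 SD of buffer-only wells in both replicate plates, either sign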;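 further: integrated kinetic ratio of fluorescence range over baseline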
HEK293 MPD ctr 2-1 – second check of TRPC6 inhibitor effects in parental HEK293 cells; shares compounds with TRPC6 inh; parental HEK293 membrane potential dye fluorescence; maximal acetylcholine challenge after compound addition; signal change vs control, % at 10 µM; hit rate 31% among 920; AID 2779;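 active means membrane potential signal moving either way by over 3 SD of the maximum-effect control, in both duplicate plates, meaning non-specific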
HEK293 MPD ctr-1 – checks TRPC6 inhibitor effects in parental HEK293 cells; shares compounds with TRPC6 inh; parental HEK293 membrane potential dye fluorescence; membrane potential signal change, % at 10 µM; hit rate 60% among 920; AID 2780;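 active means membrane potential signal shifting up or down by more than 3 SD of buffer-only wells, on both duplicate plates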
HEK293 MPD ctr-2 – counter-screen for TRPC6 modulators: effect in parental HEK293 cells; membrane potential dye fluorescence; membrane potential signal change, % at 10 µM; hit rate 51% among 2,400; shares compounds with TRPC6 inh; AID 488924;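 active means membrane potential signal moves up or down beyond 5 SD from buffer-only wells, on both duplicate plates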
HEK293 MPD ctr 2-2 – second counter-screen for TRPC6 modulators: effect in parental HEK293 cells; shares compounds with TRPC6 inh; membrane potential dye fluorescence; after compound, maximal acetylcholine stimulation; inhibition, % at 10 µM; hit rate 14% among 2,400;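 active means membrane potential signal drops by more than 5 SD from the mean control signal, in both duplicate plates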;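 further: plate controls were acetylcholine ECmax control wells for no effect and buffer only wells for full effect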
TRPC4/MOR mod – tests whether TRPC6 modulators also affect mouse TRPC4 | shares compounds with TRPC6 inh | HEK293 TRPC4/mu-opioid, membrane potential fluorescence | percent change from control (negative = decrease, positive = increase), % at 10 µM | hit rate 69% among 2,400;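 active means membrane potential signal moved up or down beyond 5 SD of buffer control wells, in both duplicate plates, actives on both sides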;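 further: plate controls were assay buffer wells for no effect and DAMGO maximal-effect wells for full effect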
TRPC4 ctr inh 2 – second selectivity test of TRPC6 modulators against mouse TRPC4 | shares compounds with TRPC6 inh | AID 488928 | inhibition, % at 10 µM | hit rate 55% among 2,400 | HEK293 TRPC4/mu-opioid, membrane potential dye fluorescence; stimulated with maximal-effect DAMGO;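 active means drop in membrane potential signal beyond 5 SD of the control wells in both duplicate plates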;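 further: TRPC4 counter screen for TRPC6 hits run under conditions tuned for TRPC6 not TRPC4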
TRPC6 block conf – mouse TRPC6 inhibitor confirmation; shares compounds with TRPC6 inh; hit rate 43% among 3,300; inhibition, % at 10 µM; HEK293-TRPC6, membrane potential dye, ACh-evoked depolarization;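 active means fluorescence ratio falls more than 5 SD below the full-stimulation control mean, in both duplicate runs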;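 further: integrated fluorescence ratio of peak minus minimum over baseline after agonist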
TRPC6 act conf – confirmation of mouse TRPC6 activators; shares compounds with TRPC6 inh; HEK293-TRPC6 membrane potential dye fluorescence, FDSS; activation, % at 10 µM; hit rate 11% among 2,800;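 active means ratio signal rise beyond 5 SD above unstimulated control wells' mean, seen in both duplicate runs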;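 further: plate controls were buffer EC0 wells for no effect and acetylcholine ECmax response for full effect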
* = called active by the depositor; i = inactive; / = not tested or not shown; ! = not active in a repeat.

SMILES	TRPC4 inh	TRPC6 activator	TRPC4 agonist	TRPC4 potent	TRPC6 inh	HEK293 MPD ctr-2	HEK293 MPD ctr 2-2	TRPC4/MOR mod	TRPC4 ctr inh 2	TRPC6 block conf	TRPC6 act conf	others
C=CCN1C=CC=C/C1=C1\SC(=S)N(C)C1=O	i	i	i	i	-5.1*	i	i	i	i	i	i
c1ccc2c(N3CCOCC3)c3c(nc2c1)CCC3	i	i	i	i	-5.3*	-283%*	i	-40%*	48%*	i	i
CN1CCN(NC(=O)CN2C(=O)/C(=C/c3ccccc3Cl)SC2=S)CC1	i	i	i	i	-8.3*	/	/	/	/	61%*	i	TRPC4 spec 2=64%*;TRPC4 spec=i;HEK293 MPD ctr 2-1=i;HEK293 MPD ctr-1=-130%*
Cc1ccnc(NC(=O)c2ccc3c(c2)S(=O)(=O)c2ccccc2C3=O)c1	i	i	i	i	i	/	/	/	/	/	/
CCCS(=O)(=O)c1c(S(=O)(=O)CCC)c2ccc(C(N)=O)cn2c1C(=O)OC	i	i	i	i	i	/	/	/	/	/	/
COC(=O)c1ccc(CN2CCN(C3CCCC3)C(CCO)C2)cc1 (stereo not drawn)	i	i	i	i	-9.5*	/	/	/	/	63%*	/	TRPC4 spec 2=i;TRPC4 spec=2.2%*;HEK293 MPD ctr 2-1=6.0%*;HEK293 MPD ctr-1=4.6%*
NC(=O)c1c(NC(=O)C2c3ccccc3Oc3ccccc32)sc2c1CCCCC2	i	i	i	i	-5.1*	i	i	i	i	i	i
Cc1ccc(CN2CCNC(=O)C2CC(=O)N(C)CCc2ccccc2)cc1 (stereo not drawn)	i	i	i	i	i	/	/	/	/	/	/
OC(C#CCN1CCCCC1)(c1ccccc1)c1ccccc1	i	i	i	i	-7.5*	/	/	/	/	81%*	i	TRPC4 spec 2=i;TRPC4 spec=1.1%*;HEK293 MPD ctr 2-1=-28%*;HEK293 MPD ctr-1=2.4%*
CCOc1ccc(NC(=O)N(CCN2CCOCC2)Cc2ccc3c(c2)CCCN3CC)cc1	i	i	i	i	i	/	/	/	/	/	/
CCOc1ccc2nc(NC(=O)C34CC5CC(CC(NC(C)=O)(C5)C3)C4)sc2c1	i	i	i	i	i	/	/	/	/	/	/
CC(/C=N/n1c(-c2n[nH]c3c2CCC3)n[nH]c1=S)=C\c1ccco1	i	i	i	i	-8.4*	/	/	/	/	70%*	i	TRPC4 spec 2=i;TRPC4 spec=i;HEK293 MPD ctr 2-1=-11%*;HEK293 MPD ctr-1=i
Cc1ccccc1NC(=O)Cn1c(NCC(C)O)nc2ccccc21 (stereo not drawn)	i	i	i	i	i	/	/	/	/	/	/
Cc1ccc(CC(=O)N2CCN(S(=O)(=O)c3ccccc3)CC2)cc1C	i	i	i	i	i	/	/	/	/	/	/
CCN(CC)CCCn1c2c(c(SCC(=O)Nc3cccc4ccccc34)nc1=O)CCC2	i	i	i	i	i	/	/	/	/	/	/
Cc1ccc2c(Cl)c(C)c(N3CCCC3)nc2n1	i	i	i	i	-5.7*	-244%*	70%*	-40%*	52%*	54%*	i
CN(C)c1ccc(/C=C2\SC(N3CCCCC3)=NC2=O)cc1	i	i	i	i	-5.3*	396%*	i	34%*	i	i	/
COCCn1c(=NC(=O)c2ccc(S(=O)(=O)N3CCc4ccccc4C3)cc2)sc2cc(OC)ccc21	i	i	i	i	i	/	/	/	/	/	/
CCOc1ccc(C/C(O)=C2\C(=O)CC(C)(C)CC2=NCC(=O)O)cc1OCC	i	i	i	i	i	/	/	/	/	/	/
COc1ccccc1N(Cc1cc(=O)[nH]c2ccccc12)C(=O)c1ccc([N+](=O)[O-])cc1	i	i	i	i	i	/	/	/	/	/	/
CC(=O)N1c2ccc(S(=O)(=O)N3CCCC(C(=O)Nc4ccc(F)cc4)C3)cc2CC1C (stereo not drawn)	i	i	i	i	-5.1*	i	i	i	i	i	i
CCOc1ccc(CNCCc2ccc(S(N)(=O)=O)cc2)cc1	i	i	i	i	i	/	/	/	/	/	/
COc1cc(NS(=O)(=O)c2ccc(-c3ccc(=O)[nH]n3)o2)cc(OC)c1OC	i	i	i	i	i	/	/	/	/	/	/
COc1ccc(-n2c(NCCN(C)C)nc3sc4c(c3c2=O)CCCCC4)cc1	i	i	i	i	-7.5*	/	/	/	/	i	i	TRPC4 spec 2=i;TRPC4 spec=i;HEK293 MPD ctr 2-1=i;HEK293 MPD ctr-1=i
N#Cc1nc(-c2cccc3ccccc23)oc1NCCN1CCCCC1	i	i	i	i	-7.6*	/	/	/	/	i	i	TRPC4 spec 2=i;TRPC4 spec=i;HEK293 MPD ctr 2-1=i;HEK293 MPD ctr-1=i
COc1ccc(O)c(/C=N/Nc2nc3ccccc3[nH]2)c1	i	i	i	i	-5*	i	i	i	i	i	i
COc1ccc(OC)c2sc(N(CCN(C)C)C(=O)c3ccc4ccccc4c3)nc12	i	i	i	12*	-7.6*	/	/	/	/	79%*	i	TRPC4 spec 2=i;TRPC4 spec=i;HEK293 MPD ctr 2-1=i;HEK293 MPD ctr-1=i
Cc1ccc(-c2nc3c(c(=O)c4ccccc4n3C)c(=O)n2-c2ccc(F)cc2)cc1	i	i	i	i	i	/	/	/	/	/	/
NCCC(=O)N1c2ccccc2Sc2ccccc21	i	i	i	i	i	/	/	/	/	/	/
